Results pooled from the literature.
Each line is one published result; the experiments were not run side by side.
Target: Serine/threonine-protein kinase Sgk2 (SGK2, Homo sapiens, UniProt Q9HBY8)
One construct used (Q9HBY8 1-367): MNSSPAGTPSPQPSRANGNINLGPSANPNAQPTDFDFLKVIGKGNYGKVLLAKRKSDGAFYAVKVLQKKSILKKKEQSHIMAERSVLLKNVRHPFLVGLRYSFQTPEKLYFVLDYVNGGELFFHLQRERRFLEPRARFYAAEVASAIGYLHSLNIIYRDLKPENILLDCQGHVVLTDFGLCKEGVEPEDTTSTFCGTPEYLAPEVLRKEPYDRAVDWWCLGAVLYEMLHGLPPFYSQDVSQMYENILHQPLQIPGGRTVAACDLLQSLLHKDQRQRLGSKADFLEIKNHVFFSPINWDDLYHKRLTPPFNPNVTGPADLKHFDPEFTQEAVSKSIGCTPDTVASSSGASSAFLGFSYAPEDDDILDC

| Structure (SMILES) | observed | action | method | concentration | endpoint | value |
| --- | --- | --- | --- | --- | --- | --- |
| CCN(CC)CCNC(=O)c1c(C)[nH]c(/C=C2\C(=O)Nc3ccc(F)cc32)c1C | enzyme activity | inhibitor |  | 0.3 µM | inhibition | 4% |
| NS(=O)(=O)c1cc(NC(=O)C2(c3ccccc3Cl)CC2)ccc1Oc1cccc(Cl)c1 | cell-free assay |  | competition with immobilised ligand | 1 µM | remaining binding | 100% |
| COc1cc2ncnc(Nc3ccc(Oc4ccccc4)c(C)c3C)c2cc1OC | enzyme activity | inhibitor |  | 1 µM | inhibition | 0% |
| Cc1ccc(C(=O)Nc2ccc(CN3CCN(C)CC3)c(C(F)(F)F)c2)cc1C#Cc1cnc2cccnn12 | enzyme activity | inhibitor |  | 23.5 nM | remaining activity | 76% |
| O=C(Nc1cnn(-c2csc(C(=O)NC3COC3)c2)c1)Nc1c(F)cccc1Cl | enzyme activity | inhibitor |  | 5 µM | remaining activity | 88.6% |
| CN1CC(Oc2cnc(C#N)cc2-c2ccn3nc(NC(=O)C4CC4)cc3c2)C1 | enzyme activity | inhibitor |  | 1 µM | inhibition | -2% |
| CCc1ccccc1C(=O)Nc1n[nH]c2c(C)c(F)c(C3C(C#N)=C(C)N(C)C(C)=C3C#N)cc12 | cell-free assay |  | competition with immobilised ligand | 1 µM | remaining binding | 100% |
| Cc1cnc(NC2CCOCC2)nc1-n1cnc(C(=O)NC(CN)c2cc(F)cc(Cl)c2)c1 (stereo not drawn) | enzyme activity | inhibitor | radiometric | 1 µM | remaining activity | 25% |
| N#CCCc1ccc2c(c1)-c1[nH]c3ccc([N+](=O)[O-])cc3c1CC(=O)N2 | cell-free assay |  |  | 0.5 µM | remaining signal | 114% |
| Cc1cc(NC(=O)c2cccc3cc(-c4cccc5[nH]nc(N)c45)ccc23)ccc1F | enzyme activity | inhibitor |  | 0.1 µM | activity vs control | 76% |
| CNC(=O)Nc1ccc2c(c1)CC[C@@]21OC(=O)N(CC(=O)N(Cc2ccc(F)cc2)[C@@H](C)C(F)(F)F)C1=O | cell-free assay |  | competition with immobilised ligand | 1 µM | remaining binding | 100% |
| CNC(=O)c1cc(Oc2ccc(NC(=O)Nc3ccc(Cl)c(C(F)(F)F)c3)cc2)ccn1 | enzyme activity | inhibitor |  | 10 µM | inhibition | -2% |
| Nc1ncnc2occ(-c3ccc(NC(=O)Nc4cc(C(F)(F)F)ccc4F)cc3)c12 | cell-free assay | inhibitor |  | 20 µM | remaining signal | 13% |
| Cc1ccc(Nc2nccc(N(C)c3ccc4c(C)n(C)nc4c3)n2)cc1S(N)(=O)=O | enzyme activity | inhibitor |  | 0.3 µM | inhibition | 5% |
| CCC(=N\O)/C(C)=C/c1ccc(F)cc1 | cell-free assay |  | competition with immobilised ligand | 1 µM | remaining binding | 78% |
| Cn1cnc(Br)c1C1=CN(c2ncnc3[nH]cnc23)CCS1 | enzyme activity | inhibitor | radiometric | 50 nM | inhibition | 20.8% |
| CCCOc1ccc(OC)c(F)c1C(=O)c1ccc(C(=O)N[C@@H]2CNC[C@H]2NC(=O)c2ccc3[nH]ncc3c2)cc1 | enzyme activity | inhibitor |  | 10 µM | remaining activity | 1% |
| O=C1CCc2cc(Nc3cc(OC4CCOCC4)c([N+](=O)[O-])cc3Cl)ccc2N1 | cell-free assay |  | competition with immobilised ligand | 1 µM | remaining binding | 80% |
| O=C1Nc2ccc(Cl)cc2C1=Cc1cc(Cl)c(O)c(Cl)c1 | cell-free assay |  |  | 0.5 µM | remaining signal | 89.2% |
| CC(=O)c1c(NS(C)(=O)=O)c2cc(-c3ccc(Cl)cc3)c(-c3ccc(Cl)cc3Cl)nc2n(C)c1=O | cell-free assay |  | competition with immobilised ligand | 1 µM | remaining binding | 92% |
| CC(C)(C)c1nc2c(s1)c1nc(N)ncc1c1ccc(NS(=O)(=O)c3c(F)cccc3F)c(F)c12 | enzyme activity | inhibitor | radiometric | 1 µM | remaining activity | 91% |
